ChEMBL document CHEMBL1221202, “Small-molecule pheromones that control dauer development in Caenorhabditis elegans” (Nat Chem Biol, 2007)
Calls of active or inactive are those of the source. No cut-off for these calls is given here.

How the values were obtained:
[1] = system: Caenorhabditis elegans; test: Induction of dauer formation in wild type Caenorhabditis elegans Bristol […] at 25 degC; assay type: functional, organism-based
Procedure, shortened: (§1)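 Wild-type N2 eggs were laid on plates containing a range of ascaroside concentrations plus a little food, then held at 20 °C or 25 °C, and percent dauer formation was scored. Each value is the mean of three experiments. EC50 was taken as half-maximal activity from a sigmoidal fit with the lower limit fixed at 0 and the upper limit left free.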

[2] = system: Caenorhabditis elegans; test: Induction of dauer formation in Caenorhabditis elegans Bristol ocr-2(ak47) mutant at 20 degC; assay type: functional, organism-based
Procedure, shortened: (§2)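 Dauer formation assay: eggs were laid on agar plates containing a range of ascaroside concentrations plus a small amount of food, and percent dauer formation was scored. Stock worms were maintained at 20–23 °C on NG plates made with Noble agar and seeded with E. coli OP50.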

[3] = system: Caenorhabditis elegans; test: Induction of dauer formation in Caenorhabditis elegans Bristol tax-4(p678) mutant at 20 degC; assay type: functional, organism-based; procedure, shortened: as §2
[4] = system: Caenorhabditis elegans; test: Induction of dauer formation in Caenorhabditis elegans Bristol osm-9(ky10) mutant at 20 degC; assay type: functional, organism-based; procedure, shortened: as §2
[5] = system: Caenorhabditis elegans; test: Induction of dauer formation in Caenorhabditis elegans Bristol egl-4(ks61) mutant at 20 degC; assay type: functional, organism-based; procedure, shortened: as §2
[6] = system: Caenorhabditis elegans; test: Induction of dauer formation in wild type Caenorhabditis elegans Bristol […] at 20 degC; assay type: functional, organism-based; procedure, shortened: as §1
[7] = system: Caenorhabditis elegans; test: Induction of dauer formation in Caenorhabditis elegans Bristol daf-7(1372) mutant at 20 degC; assay type: functional, organism-based; procedure, shortened: as §2
[8] = system: Caenorhabditis elegans; test: Induction of dauer formation in Caenorhabditis elegans Bristol tax-2(p691) mutant at 20 degC; assay type: functional, organism-based; procedure, shortened: as §2
[9] = system: Caenorhabditis elegans; test: Induction of dauer formation in wild type Caenorhabditis elegans Bristol N2 at 73 uM

EC50 [1] [nM]	EC50 [6] [nM]	Compound	Activity [2]	Activity [3]	Activity [4]	Activity [5]	Activity [7]	Activity [8]	Activity [9]
120	460	CC(=O)CC[C@@H](C)O[C@@H]1O[C@@H](C)[C@H](O)C[C@H]1O	inactive	inactive	inactive	inactive	inactive	inactive	Active
370	1100	C[C@H](CCCC/C=C/C(=O)O)O[C@@H]1O[C@@H](C)[C@H](O)C[C@H]1O	inactive	inactive	inactive	inactive	inactive	inactive	Active
18000	88000	C[C@H](CCCCC(=O)O)O[C@@H]1O[C@@H](C)[C@H](O)C[C@H]1O [DAUMONE]	inactive	inactive	inactive	inactive	inactive	inactive	–
